Bioassay records: PubChem BioAssay, several laboratories
NR2E3 ag-1: agonists of human nuclear receptor NR2E3 | 320,000 compounds, 0.12% hits | inhibition of corepressor binding, % at 4.78 µM | AID 2300 | GST-NR2E3/biotin-RetCOR TR-FRET, 1536-well;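 active = percent inhibition above the cutoff of mean plus 3 SD of all tested compounds, set per screening campaign, cut at about 20% in these data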;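 note: 0% = DMSO wells and 100% = biotin wells as full block of FRET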
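Test system – NR2E3–RetCOR corepressor complex · Quantity – NR2E3 fusion 1.35 nM · Buffer or medium – Tris pH 7.5 · Incubation – Compound–protein incubation for 5 h at 4 °C · Technique – TR-FRET, Eu(K)-anti-GST donor, streptavidin-D2 acceptor, ex 340, em 617/671 nm · Evaluation – percent inhibition of 671/617 nm emission ratio versus biotin and DMSO controls · Plate – 1536-well format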
NR2E3 ag-2: activates human NR2E3 receptor; inhibition of corepressor binding, % at 3.98 µM; AID 602229; 360,000 compounds, 0.35% hits; CHO-S Gal4-NCOR/VP16-NR2E3 two-hybrid, luciferase;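 active = inhibition above the mean of all tested compounds plus 3 SD, cut at about 70% in these data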;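 note: 0% = DMSO with NR2E3 transfected cells and 100% = cells lacking NR2E3 construct; higher means lower luciferase signal from less NR2E3 corepressor binding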
Rev-erbA mod: Rev-erb alpha (human) modulation. P20393. Rev-erbα–FITC-DNA binding, fluorescence polarization, 90 min. activity, % at 10 µM. 370,000 compounds, 0.79% hits. AID 1259318;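 active = activity above about 14%, limit read from the data; passing the limit was not always enough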;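 note: 0% = DMSO wells with 35 nM protein and 100% = DMSO wells with 750 nM protein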
Target sequence (P20393 whole entry, looked up): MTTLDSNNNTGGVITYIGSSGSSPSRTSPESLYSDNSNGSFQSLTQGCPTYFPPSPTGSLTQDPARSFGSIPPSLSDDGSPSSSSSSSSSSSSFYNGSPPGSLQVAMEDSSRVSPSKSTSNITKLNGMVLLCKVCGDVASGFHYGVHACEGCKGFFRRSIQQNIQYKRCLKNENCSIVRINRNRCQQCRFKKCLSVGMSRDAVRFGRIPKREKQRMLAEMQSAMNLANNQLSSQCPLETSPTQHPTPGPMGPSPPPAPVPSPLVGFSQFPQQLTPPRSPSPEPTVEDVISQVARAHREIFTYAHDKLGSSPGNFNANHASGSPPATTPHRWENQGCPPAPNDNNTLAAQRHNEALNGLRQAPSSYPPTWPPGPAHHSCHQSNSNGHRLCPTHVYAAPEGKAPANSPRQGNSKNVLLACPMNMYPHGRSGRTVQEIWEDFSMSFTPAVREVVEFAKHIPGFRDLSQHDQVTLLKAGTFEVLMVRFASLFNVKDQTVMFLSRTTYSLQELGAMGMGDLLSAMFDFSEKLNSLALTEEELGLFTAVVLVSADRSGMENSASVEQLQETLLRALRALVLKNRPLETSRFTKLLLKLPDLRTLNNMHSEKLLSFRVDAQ
PG9 Ab binder: PG9 antibody binding by small molecule | AID 624416 | TR-FRET gp120-PG9 antibody binding | inhibition, % at 6.7 µM | 360,000 compounds, 0.43% hits; in the data active = inhibition above about 8.5%
PG9 binder conf: confirmation of small molecules binding HIV-1 gp120 antibody PG9; shares compounds with PG9 Ab binder; TR-FRET PG9 antibody binding, biochemical; inhibition, % at 6.7 µM; 1,500 compounds, 90% hits; AID 651571; in the data active = inhibition above about 9%
PGV04 counter: counter-screen for PG9 binders: binding control antibody PGV04; AID 651604; TR-FRET PGV04 antibody-gp120 binding, biochemical; 1,500 compounds, 95% hits; shares compounds with PG9 Ab binder; inhibition, % at 6.7 µM; in the data active = inhibition above about 9.5%
PG9 binder DR: small molecules binding HIV-1 gp120 antibody PG9 | TR-FRET PG9 antibody-gp120 binding inhibition | IC50, µM | 95 tested, under 10 active | AID 651848 | shares compounds with PG9 Ab binder; in the data active = IC50 below about 10 µM
PGV04 DR counter: PGV04 binding, dose response counter-screen. shares compounds with PG9 Ab binder. TR-FRET binding to control antibody PGV04. IC50, µM. 95 compounds, 20% hits. AID 651937
PG126 binding DR: binds control antibody PG126 in PG9 counter-screen; TR-FRET binding to antibody PG126, counterscreen; IC50, µM; AID 651939; shares compounds with PG9 Ab binder; 95 compounds, 20% hits
Active calls of the source: *; i = inactive; / = not tested or not shown. The list is not random: actives were taken first. Their share in the collection is about 1.4%. Cut-off read from the data, not from the text of the source, unless noted: active = IC50 below about 9 µM; inactive = the rest.

SMILES	NR2E3 ag-1	NR2E3 ag-2	Rev-erbA mod	PG9 Ab binder	PG9 binder conf	PGV04 counter	others
CC(=O)c1c(OC(=O)c2ccccc2)ccnc1C(F)(F)F	2	12	-3	9.2*	11*	11*
O=C1C=Cc2cccc3ccc(O)c1c23	/	-18	-6	16*	20*	26*
CN(C)CCCn1c(=O)n(C2CCCCC2)c(=O)c2c3c(sc21)CCCCC3	1	6	2	-1	/	/
Cc1cccc(C(=O)OCC(=O)c2ccc3c(c2)NC(=O)CO3)c1	/	26	8	15*	16*	27*
CCN(CC)CCCC(C)NC(=O)c1c(NC(=O)c2ccccc2)sc2c1CCCC2 (centres undefined)	2	13	1	-1	/	/
CC(C)Oc1ccc(C2C(C(=O)c3ccco3)=C(O)C(=O)N2Cc2cccnc2)cc1 (centres undefined)	4	-41	5	9.3*	15*	19*
O=C1C(=O)N(CCCn2ccnc2)C(c2ccc(Cl)cc2)/C1=C(\O)c1ccc2c(c1)OCCO2 (centres undefined)	14	-11	1	27*	16*	21*
NS(=O)(=O)c1ccc(NC(=O)c2ccc(-c3ccccc3)cc2)cc1	/	-28	3	9.3*	13*	25*
Cn1c2ccccc2c(=O)c2ccc(C#Cc3ccccn3)cc21	-69	/	-10	50*	57*	79*
COC(=O)[C@]12C[C@H](CC(=O)N3CCN(C(=O)C4CC4)CC3)C(=O)N(Cc3ccc(Cl)cc3Cl)C1=C[C@H](C(C)(C)C)O[C@@H]2C	/	/	-4	/	/	/
CCCCCCCCn1c2c(c(=N)c3ccccc31)CCC2	/	28	0	1	/	/
O=C(C1=C(O)C(=O)N(Cc2cccnc2)C1c1cccc(Oc2ccccc2)c1)c1ccco1 (centres undefined)	/	-10	-6	13*	19*	28*
CCN(CC)S(=O)(=O)c1cccc(C(=O)OCC(=O)c2ccc3c(c2)NC(=O)CO3)c1	0	13	3	1	/	/
O=C(Nc1ccc2oc(-c3ccncc3)nc2c1)c1ccccc1F	3	-56	6	23*	32*	53*
Cc1cccc(C(=O)OCc2cc3ccccc3[nH]c2=O)c1	7	-7	21	12*	13*	18*
CCCOC(=O)c1c(NC(=O)C2CCCO2)sc(C(=O)OC)c1C (centres undefined)	-1	23	5	3	/	/
O=C1C(=O)N(CCCn2ccnc2)C(c2cccc(Br)c2)/C1=C(\O)c1ccc2c(c1)OCCO2 (centres undefined)	17	-9	-4	27*	45*	40*	PG9 binder DR=i;PGV04 DR counter=5.4*;PG126 binding DR=8*
CCn1c(/C=C/c2cc(Br)ccc2O)nc2ccccc2c1=O	1	8	4	1	/	/
COc1cc(C2C(C(=O)c3ccco3)=C(O)C(=O)N2Cc2ccccc2)ccc1O (centres undefined)	5	-21	1	2	/	/
O=C(COC(=O)c1ccc(O)cc1O)c1ccc2c(c1)OCO2	-2	-37	-3	-1	/	/
N#Cc1cc2c(nc1SCC(=O)O)CCCC2	6	-25	0	-2	/	/
S=C(NCCc1ccc(Cl)cc1)NC1CC1	2	-42	11	-2	/	/
CN1C2CCC1/C(=C\c1ccc(F)cc1)C(=O)/C2=C/c1ccc(F)cc1	4	4	-1	0	/	/
Cc1ccc(OCC(=O)NNC(=O)C2CCN(c3ncccn3)CC2)cc1	2	-10	2	-1	/	/
COc1ccc(CCNC(=O)C2CCCN2C(=O)Nc2cccc(C(C)=O)c2)cc1OC (centres undefined)	0	-10	-2	-1	/	/
CC(=O)CSc1nc(-c2cccs2)c(C#N)c(=O)[nH]1	/	-11	1	49*	53*	65*
COC(=O)Cc1c(C)c2c(O)cc(C)cc2oc1=O	1	10	-1	10*	18*	18*	PG9 binder DR=i;PGV04 DR counter=i;PG126 binding DR=i
CCOc1cc2[nH]c(=S)n(Cc3ccc(C(=O)NCCCOC)cc3)c(=O)c2cc1OCC	-1	-14	13	23*	8	13*
